High-throughput results (PubChem BioAssay)
p97 ATPase inh = human p97 ATPase inhibition; P55072; recombinant p97 ATPase, Kinase-Glo ATP luminescence, 3 h; inhibition, % at 8 µM; actives 0.42% (n = 220,000); in the data active means inhibition above about 15%;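 further: 0% = DMSO vehicle and 100% = wells lacking enzyme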
G6PDH counter = inhibits Leuconostoc G6PDH, flagging false hits in G6PDH-based assays | Purified L. mesenteroides G6PDH, diaphorase/resazurin coupled fluorescence, 45 min | inhibition, % at 5 µM | actives 0.12% (n = 200,000) | AID 1020; in the data active means inhibition above about 50%
Tb hexokinase = T. brucei hexokinase 1 inhibition | recombinant TbHK1, G6PDH-coupled NADH A340 | inhibition, % at 10 µM | actives 0.11% (n = 220,000);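 active means inhibition of 50% or more in the single-dose primary screen; inactive means inhibition below 50%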
DTT redox prof = compounds producing H2O2 with reducing agent – biochemical, NIH compound library profiling, artefact control for MLSCN library redox annotation, primary screen; activation, % at 10 µM; DTT-dependent redox cycling H2O2, phenol red/HRP absorbance; 100% = 100 µM peroxide control, 0% = buffer; actives 0.03% (n = 200,000); AID 878;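 active means activation of at least 50% relative to the plate's high and low controls in the primary single-dose screen; inactive means activation below 50%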;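 further: compound incubated with DTT at 0.8 mM final as the reducing agent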
PMI act hi M6P = activators of human phosphomannose isomerase at near-saturating mannose 6-phosphate; P34949; coupled PMI enzyme assay, resazurin fluorescence, 20 min; stronger effect = higher value; 1 = untreated enzyme, 0 = substrate-free blank; activation factor at 20 µM; actives 0.34% (n = 190,000); AID 1216;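 active means activation factor of 2 or more at 20 µM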
Target sequence (P34949 whole entry, looked up): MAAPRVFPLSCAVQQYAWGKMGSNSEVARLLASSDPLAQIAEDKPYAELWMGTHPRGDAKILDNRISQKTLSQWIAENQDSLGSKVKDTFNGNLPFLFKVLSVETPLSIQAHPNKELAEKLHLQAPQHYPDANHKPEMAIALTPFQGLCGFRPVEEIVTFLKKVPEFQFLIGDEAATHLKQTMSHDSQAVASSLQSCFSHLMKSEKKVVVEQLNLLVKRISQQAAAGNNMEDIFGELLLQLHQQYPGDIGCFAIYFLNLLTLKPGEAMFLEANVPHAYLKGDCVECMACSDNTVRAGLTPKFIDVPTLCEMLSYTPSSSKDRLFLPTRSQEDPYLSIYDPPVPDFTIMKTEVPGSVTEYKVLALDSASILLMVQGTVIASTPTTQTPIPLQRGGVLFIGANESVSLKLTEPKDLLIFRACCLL
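Test system: human phosphomannose isomerase with PGI, G6PDH, diaphorase coupling enzymes; Amount: PMI at 15 ng/mL final; Reagent: Mannose-6-phosphate 1.0 mM (near-saturating) plus 0.22 mM NADP+; Timing: 20 min, room temperature; Technique: resorufin fluorescence at Ex 544/Em 590 nm; Dosing: 20 µM single dose.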
PMI activator = phosphomannose isomerase (human) activation; actives 0.005% (n = 190,000); purified human PMI, coupled resazurin fluorescence, 20 min; stronger effect = higher value; 1 = vehicle control, 0 substrate-free wells; activation factor at 20 µM; AID 1214; P34949;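 active means activation factor of 2 or more at 20 µM, relative to plate controls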
An asterisk follows results filed as active; x = not tested or not shown. In the library only some 0.91% were active in any assay of this set; here they are far more common.

SMILES	p97 ATPase inh	G6PDH counter	Tb hexokinase	DTT redox prof	PMI act hi M6P	PMI activator
CC(C)(C)C1CCC2(CC1)NC(=S)N(c1ccccc1)N2 (stereo not given)	2	1	6	1	2.8*	1.7
CCOCCCNC(=S)NCCNc1nc2ccc(C)cc2cc1C#N	2	0	-4	0	2*	1.5
Cc1c(O)ccc(/C(Cc2ccc3ccccc3n2)=N\O)c1O	-4	9	0	-4	1	1
CN1C(=O)c2oc3ccccc3c(=O)c2C1c1ccncc1 (stereo not given)	x	3	x	x	2.3*	1.6
Cc1ccc(S(=O)(=O)N2CCN(C(=O)c3ccccc3)CC2)c(C)c1NS(C)(=O)=O	1	2	-5	0	0.8	0.9
CCN(Cc1ccccc1)c1ccc(/C=N/NS(=O)(=O)c2cccc([N+](=O)[O-])c2)cc1	0	0	-12	0	2*	1.5
Cc1nn(C)c(Cl)c1C(=O)NCC(=O)O	5	-2	-1	-1	1	1
CCOC(=O)c1c(C)nc2c(c1-c1cc(OC)ccc1OC)C(=O)c1ccccc1-2	1	-8	-1	-1	0.9	0.9
S=C(Nc1ccc2nsnc2c1)N1CCCCCC1	4	60*	-14	0	x	x
Cc1cc(C(=O)Cn2nc(C(=O)O)c3ccccc3c2=O)c(C)n1CCc1ccc(Cl)cc1	6	-4	11	-2	1	0.9
Cc1ccc(S(=O)(=O)NNC(=O)CCC(=O)Nc2ccccc2)cc1	2	10	1	2	1	1
C/C(=N\Nc1ccc(F)cc1F)c1ccc(F)cc1	3	5	1	3	2.4*	1.4
COc1ccc(NC(=S)Nc2cccc3cnccc23)cc1	2	30	-8	1	0.4	0.4
CCOc1ccccc1-c1c2cc(O)c(=O)cc-2oc2cc(O)c(O)cc12	4	-15	-3	1	0.6	0.5
O=C(N/N=C/c1ccc(N2CCOCC2)cc1)c1ccc(O)cc1	4	x	-92	x	x	x
O=C(CN1CCN(CC(=O)Nc2ccccc2Cl)CC1)Nc1ccc2c(c1)OCCO2	3	9	-6	-1	2*	1.4
O=C(CSc1ccccc1)NCCSCc1ccccc1	0	1	-7	0	1	1
COc1ccc(C(=O)Nc2ccc3c(c2)C(=O)c2ccccc2C3=O)cc1OC	1	1	-17	1	0.8	0.8
CCOCCCNC(=S)NCCCNc1nc2cc3c(cc2cc1C#N)OCO3	2	-42	-6	2	2.2*	1.6
NC(=O)c1cccc(CC(=O)c2ccccc2)c1	4	x	-2	x	x	x
O=C(Cc1ccccc1)Nc1ccccc1Oc1ccccc1	-1	7	1	0	1	1
COc1ccc(N=C(NN)c2ccc3ccccc3n2)cc1	0	6	-9	0	2.3*	1.8
CCSc1nnc(COc2ccccc2)n1CC	7	x	-5	x	x	x
O=c1[nH]c2ccccc2c2nc3ccccn3c12	4	-2	2	-2	0.9	0.9
CCOC(=O)C(C)On1c(-c2cccc(Cl)c2)nc2ccc([N+](=O)[O-])cc21 (stereo not given)	-2	2	-26	1	2*	1.6
SMILES	p97 ATPase inh	G6PDH counter	Tb hexokinase	DTT redox prof	PMI act hi M6P	PMI activator
COc1ccc(C2c3c(oc4ccccc4c3=O)C(=O)N2Cc2ccncc2)cc1 (stereo not given)	2	7	0	3	1	1.2
Fc1ccc(NC(=S)Nc2cccc3cnccc23)cc1	6	51*	-5	1	1.1	0.9
COc1ccc(C2NN=C(c3ccc(C)cc3)S2)cc1OC (stereo not given)	4	7	-14	0	2.9*	1.8
COc1ccccc1NC(=O)NCc1ccc2c(c1)OCO2	4	-16	4	4	0.9	0.9
O=C1c2ccccc2NC2(CCCC2)N1O	0	7	0	0	1.2	1.2
Cc1ccc2oc(-c3ccccc3C(=O)O)cc(=O)c2c1	4	2	4	-2	1	1
COCc1ccc(O)c2ncccc12	-2	44	-5	0	0.8	0.8
COc1ccc(-c2cn3c(C)c(C(=O)Nc4cccc(C)n4)sc3n2)cc1	4	-1	-24	0	2*	1.7
O=[N+]([O-])c1ccc(O)c(/C=N/Nc2ccccc2Cl)c1	4	-2	-19	-1	2.2*	1.7
S=C1NC2(CCCCCC2)N=C1c1ccccc1	-2	8	-8	0	1	1
CN(C)c1ccc(/C=N/Nc2ccc(-n3ccnc3)nn2)cc1	7	-2	-53	-2	2.2*	1.7
CCc1ccc2nc(N3C(=O)C(O)=C(C(=O)c4ccco4)C3c3cccs3)sc2c1 (stereo not given)	-2	10	0	3	1.2	1.2
COc1cccc(NS(=O)(=O)c2ccc3c(c2)C2C=CCC2C(c2ccc(C(=O)O)cc2)N3)c1 (stereo not given)	15*	2	10	0	1.2	1.3
CC(=O)c1ccc(N2C(=O)C3C(C2=O)C(C(=O)c2ccc(Cl)cc2)N2CCCC32)cc1 (stereo not given)	-3	4	1	0	2*	1.6
COc1ccccc1N/N=C/c1ccc2c(c1)OCO2	-1	16	-5	0	2.3*	1.5
C/C(Cl)=C\Cn1c(NCCc2ccccc2)nc2c1c(=O)n(C)c(=O)n2C	3	4	-3	0	1	1
O=C1/C(=C/c2ccc(F)cc2)SC(=S)N1Nc1ncc(C(F)(F)F)cc1Cl	19*	13	-6	1	1.1	1
O=C(/C=C/c1ccc(Br)o1)Nc1nccs1	4	3	-15	0	2*	1.6
O=C1C(=O)c2c(C(=O)c3ccccc3)coc2-c2ccccc21	4	61*	9	0	0.4	0.3
CC(=O)Nc1ccc(S(=O)(=O)N(C)CC(=O)OCC(=O)Nc2cccnc2Cl)cc1	6	5	35	0	0.9	1
Cc1cccc(NC(=O)c2sc3nc(-c4ccccc4)cn3c2C)n1	1	-53	-24	1	0.8	0.8
CSC1=NCCN1C(=O)c1ccc(S(=O)(=O)N(C)C)cc1	15*	1	2	-1	0.9	0.9
